Screens as filed in PubChem.
SENP8 block-1 = inhibitors of human SENP8 protease. Q96LD8. recombinant SENP8, Nedd8 substrate fluorescence. inhibition, % at 20 µM. hit rate 0.64% among 360,000; in the data active = inhibition mostly above about 40%, no sharp cut-off; inactive = mostly below about 27%
Target sequence (Q96LD8 whole entry, looked up): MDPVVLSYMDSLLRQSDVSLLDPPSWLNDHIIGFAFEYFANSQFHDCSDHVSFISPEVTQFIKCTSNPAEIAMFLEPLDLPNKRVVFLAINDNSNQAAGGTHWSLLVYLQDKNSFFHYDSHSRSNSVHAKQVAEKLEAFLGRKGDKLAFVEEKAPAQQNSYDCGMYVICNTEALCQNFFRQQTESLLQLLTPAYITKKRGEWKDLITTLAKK
SENP8 block-2 = blocks the human protease SENP8. Q96LD8. purified SENP8, Z-RLRGG-aminoluciferin cleavage, luminescence. inhibition, % at 10 µM. hit rate 1.2% among 330,000. AID 2540; in the data active = inhibition above about 50%
Platelet DG rel = platelet dense granule release activity | human platelet-rich plasma, SFLLRN dense granule ATP release, luminescence | inhibition, %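 (compounds screened at 7.5 µM in platelet-rich plasma)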 | hit rate 0.22% among 300,000;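 active = mean replicate score, as percent of positive control, at or above 50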
SENP6 inh = blocks the human protease SENP6; Recombinant SENP6 catalytic domain, aminoluciferin luminescence; Q9GZR1; inhibition, % at 10 µM; hit rate 1.8% among 330,000;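 active = inhibition above about 50% at the single tested dose, limit read from the data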
SENP1 inh = SENP1 (human) catalytic domain inhibition; Q9P0U3; inhibition, % at 10 µM; hit rate 0.21% among 360,000; recombinant SENP1 catalytic domain, CyPet-SUMO1-YPet FRET cleavage;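 active = inhibition at least 30% at 10 µM, raw YFP signal under a set limit, fluorescence ratio 0.5 to 1.5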
Target sequence (Q9P0U3 419-644 limits assumed): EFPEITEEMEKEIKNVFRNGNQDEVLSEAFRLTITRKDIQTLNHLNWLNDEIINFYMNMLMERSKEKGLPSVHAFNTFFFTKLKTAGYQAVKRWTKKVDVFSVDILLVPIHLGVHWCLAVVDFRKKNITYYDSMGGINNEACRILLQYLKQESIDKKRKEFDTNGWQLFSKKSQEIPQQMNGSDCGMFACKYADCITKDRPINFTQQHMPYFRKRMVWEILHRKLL
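Test system: recombinant human SENP1 catalytic domain, His6-tagged / Medium: pH 8 Tris buffer with EDTA, NaCl, BME, BSA, NP40, catalase / Also added: SUMO1 FRET substrate flanked by Cypet and Ypet, 25 nM / Times: 50 min reaction at room temperature / Signal: FRET, CFP and YFP emission / Control set: no-enzyme low control and enzyme-plus-DMSO high control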
SENP7 block = inhibitors of human SENP7 protease; Q9BQF6; recombinant SENP7, Z-RLRGG-aminoluciferin luminescence, 40 min; inhibition, % at 5 µM; hit rate 1.5% among 330,000; AID 434973;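 active = inhibition above about 50% at the single test dose, limit read from the data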
SENP8 confirm = confirmation of human SENP8 protease inhibitors; hit rate 40% among 6,200; shares compounds with SENP7 block; Recombinant SENP8, Z-RLRGG-aminoluciferin luminescence, 60 min; inhibition, % at 12.5 µM;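 active = mean inhibition across replicates above about 50%, limit read from the data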
SENP6 conf = confirmation of human SENP6 protease inhibitors. shares compounds with SENP7 block. recombinant SENP6, Z-RLRGG-aminoluciferin luminescence. inhibition, % at 12.5 µM. hit rate 58% among 6,200
SENP7 conf = human SENP7 inhibition, confirmed; inhibition, % at 12.5 µM; recombinant SENP7, Z-RLRGG-aminoluciferin luminescence, 40 min; AID 488917; shares compounds with SENP7 block; hit rate 69% among 6,200
Casp3 select = caspase-3 inhibition (SENP selectivity assay); shares compounds with SENP7 block; purified caspase-3, Z-DEVD-aminoluciferin luminescence, 60 min; inhibition, % at 12.5 µM; hit rate 60% among 6,200; AID 488918;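 active = mean inhibition above about 50%, limit read from the data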
Target sequence (P42574 28-227 limits assumed): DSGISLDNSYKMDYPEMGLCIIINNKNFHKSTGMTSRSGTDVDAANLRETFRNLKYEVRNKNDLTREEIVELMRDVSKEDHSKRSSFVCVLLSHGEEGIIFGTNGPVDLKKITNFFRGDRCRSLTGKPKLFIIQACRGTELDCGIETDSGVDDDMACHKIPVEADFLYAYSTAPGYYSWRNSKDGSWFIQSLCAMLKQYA
Luc interf = luminescence interference (SENP counter-screen). inhibition, % at 12.5 µM. hit rate 39% among 6,200. shares compounds with SENP7 block. Pre-incubated SENP8/Z-RLRGG-aminoluciferin, luciferase luminescence interference;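 active = mean inhibition above about 50% when retested at one dose, limit read from the data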
Hits are given with their value. Most compounds without a hit are left out; they make up all but 2.6% or so of the library.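 The calls were made as follows, unless noted: active = mean inhibition above about 50% in the one-dose retest (limit read from the data); inactive = the rest.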

O=C(CN1C(=O)S/C(=C/C=C/c2ccccc2)C1=O)Nc1ccc(C(=O)O)cc1 was read as SENP8 block-1 inactive, SENP8 block-2 inactive, Platelet DG rel inactive, SENP6 inh inactive, SENP1 inh inactive and SENP7 block inactive.
Screening Cc1cc(C(=O)Nc2ccc3c(c2)OCCO3)ccc1[N+](=O)[O-] returned SENP8 block-1 inactive, SENP8 block-2 77, Platelet DG rel inactive, SENP6 inh 84, SENP1 inh inactive, SENP7 block 92, SENP8 confirm inactive, SENP6 conf 57, SENP7 conf 94, Casp3 select 81 and Luc interf inactive.
Screening O=C(c1ccc2c3n(nc2c1)-c1ccc(Cl)cc1CO3)N1CCCCC1 returned SENP8 block-1 inactive, SENP8 block-2 86, Platelet DG rel inactive, SENP6 inh 87, SENP1 inh inactive, SENP7 block 84, SENP8 confirm 84, SENP6 conf 94, SENP7 conf 100, Casp3 select 94 and Luc interf inactive.
O=C(c1ccco1)N1CCN(C2CN(C3CCCCC3)S(=O)(=O)C2)CC1 (centres undefined) was read as SENP8 block-1 inactive and SENP1 inh inactive.
`CCn1c(COC(=O)CNC(=O)c2cc(OC)c(OC)c(OC)c2)nc2cc(S(=O)(=O)N(C)C)ccc21` gave SENP8 block-1 inactive, SENP8 block-2 inactive, Platelet DG rel inactive, SENP6 inh inactive, SENP1 inh inactive and SENP7 block inactive.
`COc1cccc(NC(=O)Nc2ccccc2C(N)=O)c1` gave SENP8 block-1 inactive, SENP8 block-2 60.9, Platelet DG rel inactive, SENP6 inh 73.9, SENP1 inh inactive, SENP7 block 82.0, SENP8 confirm 70.3, SENP6 conf 67.9, SENP7 conf 90.1, Casp3 select 85.4 and Luc interf 76.8.
Cc1cnc(NC(=O)c2sc3ccccc3c2Cl)s1 was read as SENP8 block-1 inactive, SENP8 block-2 66, Platelet DG rel inactive, SENP6 inh 80, SENP1 inh inactive, SENP7 block 84, SENP8 confirm inactive, SENP6 conf inactive, SENP7 conf 53, Casp3 select inactive and Luc interf inactive.
`CCOc1ccc(-c2ccc(SCC(=O)Nc3nnc(CC)s3)nn2)cc1` gave SENP8 block-1 inactive, SENP8 block-2 inactive, SENP6 inh inactive, SENP1 inh inactive and SENP7 block inactive.
CN1C[C@@H]2[C@@H]3C(=O)N(C)C(=O)[C@@H]3[C@](C)(C1=O)N2C(=O)c1ccc(Cl)c(Cl)c1 was read as SENP8 block-1 inactive and SENP1 inh inactive.
For CCOC(=O)c1sc(NC(=O)c2ccco2)nc1C the results were SENP8 block-1 inactive, SENP8 block-2 inactive, SENP6 inh 59, SENP1 inh inactive, SENP7 block 54, SENP8 confirm inactive, SENP6 conf inactive, SENP7 conf inactive, Casp3 select inactive and Luc interf inactive.
COc1ccc(CC(=O)Nc2ccc(N(C)C)c3ccccc23)cc1 was read as SENP8 block-1 inactive, SENP8 block-2 inactive, Platelet DG rel inactive, SENP6 inh inactive, SENP1 inh inactive and SENP7 block inactive.
For COc1cc(/C=C2/C(=O)N(c3ccc(C)c(C)c3)N=C2C)cc([N+](=O)[O-])c1O the results were SENP8 block-1 inactive, SENP8 block-2 inactive, Platelet DG rel inactive, SENP6 inh inactive, SENP1 inh inactive and SENP7 block inactive.
CCN(CC)S(=O)(=O)c1ccc2oc(Nc3ccccc3)nc2c1 was read as SENP8 block-1 inactive, SENP8 block-2 inactive, Platelet DG rel inactive, SENP6 inh 54.7, SENP1 inh inactive, SENP7 block inactive, SENP8 confirm inactive, SENP6 conf inactive, SENP7 conf 70.7, Casp3 select inactive and Luc interf inactive.
O=C(Nc1nc2ccccc2[nH]1)c1ccccc1 was read as SENP8 block-1 inactive, SENP8 block-2 90, Platelet DG rel inactive, SENP6 inh 96, SENP1 inh inactive, SENP7 block 93, SENP8 confirm 82, SENP6 conf 91, SENP7 conf 100, Casp3 select 96 and Luc interf inactive.
COc1cc(O)sc1C=Nc1ccc(Cl)cc1 was read as SENP8 block-1 inactive, SENP8 block-2 82.3, Platelet DG rel inactive, SENP6 inh 95.0, SENP1 inh inactive, SENP7 block 91.5, SENP8 confirm 85.4, SENP6 conf 86.9, SENP7 conf 100.3, Casp3 select 84.0 and Luc interf 56.8.
CC(C)Cc1cc(C(=O)Nc2ccc(F)cc2F)no1 was read as SENP8 block-1 inactive, SENP8 block-2 inactive, Platelet DG rel inactive, SENP6 inh 64, SENP1 inh inactive, SENP7 block 56, SENP8 confirm inactive, SENP6 conf inactive, SENP7 conf 82, Casp3 select 60 and Luc interf inactive.
Cc1cc(NS(=O)(=O)c2ccc(NC(=O)Nc3ccc4c(c3)OCO4)cc2)no1 was read as SENP8 block-1 inactive, SENP8 block-2 inactive, Platelet DG rel inactive, SENP6 inh 67, SENP1 inh inactive, SENP7 block inactive, SENP8 confirm 55, SENP6 conf 51, SENP7 conf 82, Casp3 select 76 and Luc interf inactive.
Cc1ccc(S(=O)(=O)Nc2ccc3nc(C)sc3c2)cc1 was read as SENP8 block-1 inactive, SENP8 block-2 inactive, Platelet DG rel inactive, SENP6 inh inactive, SENP1 inh inactive and SENP7 block inactive.
For Cc1ccc(-c2nc3ccccc3nc2NN)cc1 the results were SENP8 block-1 inactive, SENP8 block-2 85, Platelet DG rel inactive, SENP6 inh 91, SENP1 inh inactive, SENP7 block 79, SENP8 confirm inactive, SENP6 conf 67, SENP7 conf 92, Casp3 select 74 and Luc interf inactive.
O=C(NCCCN1CCOCC1)C1(c2ccccc2)CCOCC1 was read as SENP8 block-1 inactive, SENP8 block-2 inactive, Platelet DG rel inactive, SENP6 inh inactive, SENP1 inh inactive and SENP7 block inactive.
For Nc1ccccc1-c1ccccc1N the results were SENP8 block-1 inactive, SENP8 block-2 inactive, Platelet DG rel inactive, SENP6 inh inactive, SENP1 inh inactive and SENP7 block inactive.
`CC(Sc1ncnc2sccc12)C(=O)Nc1ccc(S(=O)(=O)N2CCOCC2)cc1` (centres undefined) gave SENP8 block-1 inactive and SENP1 inh inactive.
Cc1ccc(Nc2ccccc2)cc1 was read as SENP8 block-1 inactive, SENP8 block-2 inactive, Platelet DG rel inactive, SENP6 inh inactive, SENP1 inh inactive and SENP7 block inactive.
